Data: the EternaBench riboswitch data

System: MS2 coat protein
Assay: apparent Kd, MS2 coat protein; higher = weaker binding; RNA-MaP array; tryptophan 2.4 mM where present
Outline: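 Binding was read on Illumina sequencing-chip clusters where stalled E. coli RNA polymerase had transcribed each design. A titration of SNAP-549-labelled MS2 coat protein began at 0.7 or 1.5 nM and doubled to 3 µM, once without ligand and once with constant ligand, in 100 mM Tris-HCl pH 7.5, 80 mM KCl, 4 mM MgCl2, BSA, DTT, yeast tRNA and Tween-20. The apparent Kd is the median of filtered per-cluster binding-curve fits, based on green signal normalised to red-channel RNA signal and control-cluster median Fmax.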

[1] = designed as: ON switch for tryptophan, no ligand
[2] = ligand present: tryptophan, designed as: ON switch for tryptophan
[3] = designed as: OFF switch for tryptophan, no ligand
[4] = ligand present: tryptophan, designed as: OFF switch for tryptophan

Sequence	apparent Kd [1] [nM]	apparent Kd [2] [nM]	apparent Kd [3] [nM]	apparent Kd [4] [nM]
CACGAAAGAUCGGCCGCCACUCAUGUAGCUUACAUGAGGAUCACCCAUGUAUUUUCUUUCUUUUAGAGGACCGGGAUCGAGCGUG	37.4	19.2	–	–
CCUAUGCAGUCGGCCGCCACUGAACAUGAGGAUCACCCAUGUUAUUAUAAAUAUGGUCCUAAAAUCAGGACCGGGACUGUAUAGG	–	–	68	228
CGAUAUAAGACGGCCGCCACUAUUAUGUAACAAAAUAAACAUGAGGAUCACCCAUGUACAUGGGAUAGGACCGGGUCCAAUAACG	112	58.2	–	–
CUACAUUUGUAGAAACCGGUCAACAAUAAUCGAGGACCGGUACGGCCGCCACUCGUAUAAUUUUAUACAUGAGGAUCACCCAUGU	13.5	13.4	–	–
CUACAUUUGUAGAAACCGGUCACCAUUACUCGAGGACCGGUACGGCCGCCACUCGUGUCAUGUGAUACAUGAGGAUCACCCAUGU	22	23.1	–	–
CUAUGCAGGUCGGCCGCCACUACACACAUGAGGAUCACCCAUGUAGUUACUGGGUGAAGUGGCAGUAGGACCGGGACCUGCAUAU	257	360	–	–
CUGUACAUCUCGGCCGCCACUGCAACAUGUACACAUGGACAUGUACAUGAGGAUCACCCAUGUGGCAGGACCGGGAGGUGUGCAG	192	26.5	–	–
GCAACGCUGUCGGCCGCCACUUUUACAUUGGCCGUGCUGUCUCUACAUGAGGAUCACCCAUGUGGAAGGACCGGGACAGCACACU	–	–	29	64
GGAUUAGAGGCGGCCGCCACUGGAACAUGAGGAUCACCCAUGUAGUGCAUGUAAUUAACCUCGAUCAGGACCGGGCCGAUAGUCA	–	–	59.9	103
GGCAAGCGAGACAUGAGGAUCACCCAUGUUCGAGGACCGGUACGGCCGCCACUCGGUGGACUCAUGGUAAAGCCGGUGAGCCAAA	34.6	74.3	–	–
GGGCGCGUGGACUGGCGUGCUCCGCUCCGUCGAGGACCGGUACGGCCGCCACUCGACAUGAGGAUCACCCAUGUGUGAGCUCGCG	–	–	152	474
GGUACAUGAGGAUCACCCAUGUAUUAGUGCCGAGGACCGGUACGGCCGCCACUCGCUUCACAUGAGGAUCACCCAUGUGUCACAG	32	40.8	–	–
GGUACAUGAGGAUCACCCAUGUAUUAGUGCCGAGGACCGGUACGGCCGCCACUCGCUUCACAUGAGGAUCACCCAUGUGUCACUG	29.8	39.8	–	–
GGUAUGUAUUCGGAAACGAAUGCAUACCAACGAGGACCGGUACGGCCGCCACUCGCCGUCCUCAAACAUGAGGAUCACCCAUGUA	–	–	25.9	68.5
GGUUACUCUACGGCCGCCACUGAUUAAUUAUAAUCCUGUACAUAAACAUGAGGAUCACCCAUGUACAGGACCGGGUAGUGUAACC	34.7	29.1	–	–
GGUUACUCUACGGCCGCCACUGUAAUGUAAAGAUACCUGUACAUGACAUGAGGAUCACCCAUGUACAGGACCGGGUAGUGUAACC	237	48.1	–	–
GUAUAUUGAAAACAAUAUACAGUGGGUGAACGAGGACCGGUACGGCCGCCACUCGGACAUGAGGAUCACCCAUGUCCAUGUGAAA	–	–	17	35.2
UAAUGCAGGUCGGCCGCCACUACACACAUGAGGAUCACCCAUGUAGUUACUGGGUGAAGUGGCAGUAGGACCGGGACCUGCAUAA	419	516	–	–
UACUUGCUGACGGCCGCCACUAGAACAUGAGGAUCACCCAUGUACCCGGUCCUACAUGGGAUGACUAGGACCGGGUCAGCAAGAU	–	–	40.9	141
UACUUGCUGACGGCCGCCACUAGAACAUGAGGAUCACCCAUGUAUCUAGUGGCAAUCCUCAUGACUAGGACCGGGUCAGCAAGAU	–	–	9.71	9.56
UAUAGUACCAGACAUGAGGAUCACCCAUGUCGAGGACCGGUACGGCCGCCACUCGGCAGUUUGCGUCCUCAGGUACUCCGGGUCA	–	–	13.9	16.6
UCAUAAGUACCGGUCCUCAGAUCCUCAUGACGAGGACCGGUACGGCCGCCACUCGAAACAUGAGGAUCACCCAUGUAAUAAUACU	–	–	24.1	23.6
UCAUAAGUACCGGUCCUCAGAUCCUCAUGACGAGGACCGGUACGGCCGCCACUCGAAACAUGAGGAUCACCCAUGUAAUAAUAUU	–	–	21.3	19
UCGGAGAAGUCGGCCGCCACUGAACUCUUGUUCUACAUGAGGAUCACCCAUGUUCCUUUGUUUAACAGGACCGGGACUUAUACGA	224	96.3	–	–
UCGUUUGAGGCGGCCGCCACUGGUCUCAUGGUCAACAUGAGGAUCACCCAUGUAUCUUUGCUAAGCAGGACCGGGCCUCGAGCGA	–	–	66.7	36.8
UGUGCAUGAGUUGUAAAAGCUCAUGGGCAUCGAGGACCGGUACGGCCGCCACUCGGCUGUACAUGAGGAUCACCCAUGUCAGGGU	302	567	–	–
UGUGGGCGCACGGCCGCCACUGUCUUCAUCUGUUUGUCUACAUGAGGAUCACCCAUGUUGGUUUACAGGACCGGGUGCAUCUAUG	45.2	30.1	–	–
UUAUAAGUACCGGUCCUCAGAUCCUCAUGACGAGGACCGGUACGGCCGCCACUCGAAACAUGAGGAUCACCCAUGUAAUAAUAUC	–	–	23.8	24.7
